How the values were obtained:
Punta Toro virus [1] = test: Antiviral activity against 500 PFU Punta Toro virus Adames infected C57BL/6 mouse assessed as animals with detectable virus level in serum at 200 mg/kg, po twice daily administered 4 hrs before viral challenge measured on day 4 of viral infection; type: functional
Summary of the method: (§1)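 T-705 was suspended in 0.4% carboxymethylcellulose and given by oral gavage twice daily. Mice were infected subcutaneously with PTV. Five mice per group (10 placebo) were sacrificed on day 3 or 4. Liver homogenate or serum was serially diluted onto triplicate LLC-MK2 monolayers, and CPE was read at 6–8 days. The detection limit was 2.8 log10 CCID50 per 0.1 g liver or 0.1 ml serum.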

Punta Toro virus [2] = test: Antiviral activity against 500 PFU Punta Toro virus Adames infected C57BL/6 mouse assessed as animals with detectable virus level in serum at 50 mg/kg, po twice daily administered 4 hrs before viral challenge measured on day 4 of viral infection; type: functional; summary of the method: as §1
Enterovirus = test: Antiviral activity against Rhinovirus; type: functional, organism-based
Pichinde virus [3] = test: Antiviral activity against Pichinde virus An 4763 infected Syrian golden hamster assessed as mean viral titer per 0.1 mL of serum at 30 mg/kg, po twice daily for 7 days administered 4 hrs before viral-challenge measured on day 7 of viral infection; type: functional
Punta Toro virus [4] = test: Antiviral activity against 500 PFU Punta Toro virus Adames infected C57BL/6 mouse assessed as mean viral titer per 0.1 mL of serum at 100 mg/kg, po twice daily administered 4 hrs before viral challenge measured on day 4 of viral infection; type: functional
Summary of the method: (§2)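 Mice were infected subcutaneously with PTV and dosed by oral gavage twice daily; 5 per group (10 placebo) were killed on day 3 or 4. Liver homogenate or serum was serially diluted onto triplicate LLC-MK2 monolayers, and CPE was read 6–8 days later. 50% endpoints gave log10 CCID50 per 0.1 g liver or 0.1 ml serum. Detection range was 2.8–9.5; undetectable samples were assigned <2.8.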

Tacaribe virus = test: Antiviral activity against Tacaribe virus TRVL11573 assessed as reduction of 1 log10 unit viral titer yields after 7 to 8 days; type: functional; settings: Mammarenavirus tacaribeense
Punta Toro virus [5] = test: Antiviral activity against 500 PFU Punta Toro virus Adames infected C57BL/6 mouse assessed as mean day of death at 75 mg/kg, po twice daily for 5 days administered 4 hrs before viral challenge; type: functional
Summary of the method: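 Groups of 15 mice (25–30 placebo) were inoculated subcutaneously with PTV. Drug in 0.4% carboxymethylcellulose was given by oral gavage twice daily.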

[6] = tested on: Sandfly fever Naples virus; test: Antiviral activity against Sandfly fever Naples virus assessed as reduction of 1 log10 unit viral titer yields after 3 to 5 days; type: functional
Punta Toro virus [7] = test: Antiviral activity against 500 PFU Punta Toro virus Adames infected C57BL/6 mouse assessed as mean serum ALT levels at 5 mg/kg, po twice daily administered 4 hrs before viral challenge measured on day 3 of viral infection; type: functional
Summary of the method: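 C57BL/6 mice received subcutaneous PTV, then oral gavage twice daily for 5–7 days. T-705 was given in 0.4% CMC and ribavirin in saline. Five mice per group (10 placebo) were killed on day 3 or 4, and serum was collected. ALT activity was measured by kinetic assay. Three sham-infected mice set baselines.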

Pichinde virus [8] = test: Antiviral activity against Pichinde virus An 4763 infected Syrian golden hamster assessed as mean serum ALT levels at 30 mg/kg, po twice daily for 7 days administered 4 hrs before viral-challenge measured on day 7 of viral infection; type: functional
Pichinde virus [9] = test: Antiviral activity against Pichinde virus An 4763 infected Syrian golden hamster assessed as animals with detectable virus level in liver at 30 mg/kg, po twice daily for 7 days administered 4 hrs before viral-challenge measured on day 7 of viral infection; type: functional
Pichinde virus [10] = test: Antiviral activity against Pichinde virus An 4763 infected Syrian golden hamster assessed as mean day of death at 30 mg/kg, po twice daily for 7 days administered 4 hrs before viral-challenge; type: functional
Punta Toro virus [11] = test: Antiviral activity against 500 PFU Punta Toro virus Adames infected C57BL/6 mouse assessed as protection against viral infection at 10 mg/kg, po twice daily for 5 to 7 days twice daily administered 4 hrs before viral challenge; type: functional
Summary of the method: (§3)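 PTV was inoculated subcutaneously into mice in groups of 15 (25–30 placebo). Dosing was by oral gavage twice daily for 5–7 days, with T-705 suspended in 0.4% CMC and ribavirin in saline. Remaining animals were observed 21–28 days for survival and day of death. Test doses had first been checked for tolerance in uninfected animals.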

Pichinde virus [12] = test: Antiviral activity against Pichinde virus An 4763 infected Syrian golden hamster assessed as mean viral titer per 0.1 g of liver at 30 mg/kg, po twice daily for 7 days administered 4 hrs before viral-challenge measured on day 7 of viral infection; type: functional
Punta Toro virus [13] = test: Antiviral activity against Punta Toro virus Adames infected Syrian golden hamster assessed as survival at 15 mg/kg, po twice daily for 6 days administered 4 hrs before viral challenge; type: functional
Punta Toro virus [14] = test: Antiviral activity against 500 PFU Punta Toro virus Adames infected C57BL/6 mouse assessed as mean viral titer per 0.1 g of liver at 10 mg/kg, po twice daily administered 4 hrs before viral challenge measured on day 3 of viral infection; type: functional; summary of the method: as §2
Pichinde virus [15] = test: Antiviral activity against Pichinde virus An 4763 infected Syrian golden hamster assessed as animals with detectable virus level in serum at 60 mg/kg, po twice daily for 7 days administered 4 hrs before viral-challenge measured on day 7 of viral infection; type: functional
[16] = tested on: Respiratory syncytial virus; test: Antiviral activity against Respiratory syncytial virus; type: functional, organism-based; settings: human respiratory syncytial virus
Punta Toro virus [17] = test: Antiviral activity against 500 PFU Punta Toro virus Adames infected C57BL/6 mouse assessed as mean serum ALT levels at 10 mg/kg, po twice daily administered 4 hrs before viral challenge measured on day 3 of viral infection; type: functional
Summary of the method: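 Subcutaneous PTV infection was followed by oral gavage twice daily with drug suspended in 0.4% CMC. Serum was collected from 5 sacrificed mice per group (10 placebo) on day 3 or 4. ALT activity was measured by kinetic assay, and sham-infected mice set the baselines.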

Punta Toro virus [18] = test: Antiviral activity against 500 PFU Punta Toro virus Adames infected C57BL/6 mouse assessed as mean viral titer per 0.1 g of liver at 30 mg/kg, po twice daily administered 4 hrs before viral challenge measured on day 3 of viral infection; type: functional; summary of the method: as §2
Pichinde virus [19] = test: Antiviral activity against Pichinde virus An 4763 infected Syrian golden hamster assessed as mean serum ALT levels at 60 mg/kg, po twice daily for 7 days administered 4 hrs before viral-challenge measured on day 7 of viral infection; type: functional
Punta Toro virus [20] = test: Antiviral activity against Punta Toro virus Adames infected Syrian golden hamster assessed as mean viral titer per 0.1 g of liver at 15 mg/kg, po twice daily administered 4 hrs before viral challenge measured on day 4 of viral infection; type: functional
Punta Toro virus [21] = test: Antiviral activity against 500 PFU Punta Toro virus Adames infected C57BL/6 mouse assessed as protection against viral infection at 75 mg/kg, po twice daily for 5 to 7 days; type: functional; summary of the method: as §3
[22] = Cytotoxicity against african green monkey Vero cells after 7 to 8 days by neutral-red dye uptake assay; type: cell-based; settings: chlorocebus sabaeus
Summary of the method: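 Subconfluent (50-70%) Vero cells received half-log drug dilutions without virus and were held at 37°C, 5% CO2 for 7-8 days. Cells were stained with 0.034% neutral red for 2 h, and the dye was extracted 30 min in ethanol with Sorenson's citrate buffer. Absorbance was read at 540 nm as % of untreated controls. CC50 was derived by regression.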

Structure (SMILES): NC(=O)c1nc(F)cnc1O [FAVIPIRAVIR]
- Activity (Punta Toro virus [1]): 0%
- Activity (Punta Toro virus [2]): 10%
- EC50 (Enterovirus): 146 µM
- log10CCID50 (Pichinde virus [3]): <5.2
- log10CCID50 (Punta Toro virus [4]): <2.8
- EC90 (Tacaribe virus): 6 µM
- Activity (Punta Toro virus [5]): >21 days
- EC90 [6]: 3 µM
- Activity (Punta Toro virus [7]): 2461 IU/L
- Activity (Pichinde virus [8]): 378 IU/L
- Activity (Pichinde virus [9]): 100%
- Activity (Pichinde virus [10]): 12.5 days
- Activity (Punta Toro virus [11]): 90%
- log10CCID50 (Pichinde virus [12]): 6.4
- survival at 15 mg/kg (Punta Toro virus [13]): 50%
- log10CCID50 (Punta Toro virus [14]): <2.8
- Activity (Pichinde virus [15]): 0%
- EC50 [16]: 261 µM
- Activity (Punta Toro virus [17]): 501 IU/L
- log10CCID50 (Punta Toro virus [18]): <2.8
- Activity (Pichinde virus [19]): 23 IU/L
- log10CCID50 (Punta Toro virus [20]): >6.9

Structure (SMILES): NC(=O)c1ncn([C@@H]2O[C@H](CO)[C@@H](O)[C@H]2O)n1 [RIBAVIRIN]
- Activity (Punta Toro virus [21]): 100%
- CC50 [22]: 156 µM
